Calls of active or inactive are those of the source. No cut-off for these calls is given here.

Data set [1] concerns Hepatocyte. The data set is described as follows: Inhibition of p-gp in Wistar rat primary hepatocytes assessed as inhibition of rhodamine 123 efflux at 10 uM after 3 hrs. In kind it is cell-based. Summed up: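 Collagenase-perfused male Wistar rat hepatocytes plated on collagen and cultured 4 days in supplemented Williams Medium E. Cells preloaded 30 min with 5 µM RH123, then exposed 3 h to compound or 0.1% DMSO vehicle. Cells washed with ice-cold HBSS and lysed in 0.5% Triton X100. Intracellular RH123 read by fluorescence at 519/538 nm. Mean ± SD from three isolations, four wells per condition, Student's t-test.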

For data set [2], the system named is Hepatocyte. As to the kind of experiment: Cytotoxicity against Wistar rat primary hepatocytes assessed as change in cell viability at 10 uM after 3 hrs by MTT assay. The class given is cell-based. Summed up:
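Primary hepatocytes from male Wistar rats (200-250 g), cultured as a monolayer, exposed 3 h to compound or vehicle (control), washed, then incubated with 1 mg/mL MTT for 2 h. Cells lysed in DMSO and absorbance read at 570 nm. Viability expressed as % of control.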
(In general: Formazan colour is commonly taken as a measure of viable cells.)

`COc1ccc(-n2nnc(CCC(O)CN3c4ccccc4Sc4ccccc43)n2)cc1` (stereo not drawn): the inhibition entry in the data set on Hepatocyte [1] was “Active”. Take `COc1ccc(-n2nnc(CCC(O)CN3c4ccccc4S(=O)(=O)c4ccc(N5CCOCC5)cc43)n2)cc1` (stereo not drawn): in the data set with Hepatocyte [2], the Activity entry is on record as “Non-toxic”. Moreover, the inhibition entry in the data set with Hepatocyte [1] is “Active”. Take `COc1ccc(-n2nnc(CCC(O)CN3c4ccccc4Sc4ccc(N5CCN(C)CC5)cc43)n2)cc1` (single isomer, unassigned; (+)): the inhibition result in the data set on Hepatocyte [1] was “Active”. Same read-out and setting: to `COc1ccc(-n2nnc(/C=C\C=C\N3c4ccccc4Sc4ccc(Cl)cc43)n2)cc1` belongs “Active”.

Consider `COc1ccc(-n2nnc(CCC(O)CN3c4ccccc4Sc4ccc(NCCN5CCOCC5)cc43)n2)cc1` (stereo not drawn), for which the Activity entry in the data set with Hepatocyte [2] is “Non-toxic”. `COc1ccc(-n2nnc(CCC(O)CN3c4ccccc4Sc4ccc(N5CCOCC5)cc43)n2)cc1` (stereo in doubt; (+)-3h): in the data set with Hepatocyte [1], the inhibition result is “Active”. Take `COc1ccc(-n2nnc(CCC(O)CN3c4ccccc4Sc4ccc(N5CCOCC5)cc43)n2)cc1` (single isomer, unassigned; (-)): the inhibition entry in the data set on Hepatocyte [1] is “Active”. On the same count and under the same terms, to `COc1ccc(-n2nnc(CCC(O)CN3c4ccccc4Sc4ccc(N5CCOCC5)cc43)n2)cc1` (racemic) [listing 1 of 2 here] belongs “Active”; to `COc1ccc(-n2nnc(CCC(O)CN3c4ccccc4Sc4ccc(NC(C)=O)cc43)n2)cc1` (stereo not drawn), “Active”.

As to `COc1ccc(-n2nnc(CCC(O)CN3c4ccccc4Sc4ccc(N5CCN(C)CC5)cc43)n2)cc1` (racemic), in the data set with Hepatocyte [1], the inhibition entry was “Active”. In the case of `COc1ccc(-n2nnc(CCC(O)CN3c4ccccc4Sc4ccc(N5CCN(C)CC5)cc43)n2)cc1` (single isomer, unassigned; (-)), the inhibition entry in the data set on Hepatocyte [1] is “Active”. Regarding `CCN(CC)c1ccc2c(c1)N(CC(O)CCc1nnn(-c3ccc(OC)cc3)n1)c1ccccc1S2` (racemic), in the data set on Hepatocyte [2], the Activity entry is “Non-toxic”. The inhibition result in the data set with Hepatocyte [1] was “Active”. As for `COc1ccc(-n2nnc(CCC(O)CN3c4ccccc4[S+]([O-])c4ccc(N5CCOCC5)cc43)n2)cc1` (stereo not drawn), in the data set on Hepatocyte [2], the Activity result was “Non-toxic”. For the same molecule, the inhibition result in the data set with Hepatocyte [1] was “Active”.

Take `COc1ccc(-n2nnc(CCC(O)CN3c4ccccc4Sc4ccc(C(F)(F)F)cc43)n2)cc1` (stereo not drawn): the inhibition result in the data set with Hepatocyte [1] was “Active”.

As for `COc1ccc(-n2nnc(CCC(O)CN3c4ccccc4Sc4ccc(N5CCOCC5)cc43)n2)cc1` (racemic) [listing 2 of 2 here], the Activity result in the data set with Hepatocyte [2] is listed as “Non-toxic”.
